What was measured:
[1] = target: T1, Adenosine receptor A3 (Homo sapiens) (UniProt P0DMS8); assay: Displacement of specific [125I]AB-MECA binding from human Adenosine A3 receptor expressed in HEK293 cells; format: cell-based; set-up: concentration or dose not given beside the values
T1 sequence (whole entry): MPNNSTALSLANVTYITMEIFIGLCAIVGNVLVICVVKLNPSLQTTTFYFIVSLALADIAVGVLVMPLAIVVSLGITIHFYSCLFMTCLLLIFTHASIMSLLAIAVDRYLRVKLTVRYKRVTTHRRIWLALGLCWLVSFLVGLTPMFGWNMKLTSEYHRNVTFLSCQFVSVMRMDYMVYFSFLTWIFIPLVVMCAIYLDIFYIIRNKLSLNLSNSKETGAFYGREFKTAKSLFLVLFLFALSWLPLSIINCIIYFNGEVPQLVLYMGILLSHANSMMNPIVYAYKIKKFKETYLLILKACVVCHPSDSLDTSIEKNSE
How it was run: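 Membranes came from HEK-293 cells stably expressing human A3. Binding used Mg2+-free 50 mM Tris with 1 mM EDTA, pH 8.0, and 0.3 nM final [125I]AB-MECA. Compounds came from DMSO stock, ≤1% final. Duplicates ran 1 h at 37 or 25 °C, then filtration and γ-counting. Nonspecific binding was set with 100 μM (R)-PIA.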

[2] = target: Adenosine receptor A2a (Rattus norvegicus) (UniProt P30543); assay: Displacement of [3H]-CGS- 21680 from Adenosine A2A receptor in rat striatal membranes at 10e-4 M; format: cell membranes; conditions: Membrane
How it was run: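 Rat striatal membranes were prepared with adenosine deaminase (3 units/mL), including a 30 min step at 30 °C. The enzyme was kept during the [3H]CGS 21680 incubation.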

Adenosine receptor A3 = target: T2, Adenosine receptor A3 (Homo sapiens, UniProt P0DMS8); assay: Displacement of [125I]AB-MECA binding to human Adenosine A3 receptor expressed in HEK293 cells; format: cell-based
T2 sequence (P0DMS8 whole entry): T1 sequence (whole entry)
How it was run: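 Membranes came from HEK-293 cells stably expressing human A3. Compounds came from DMSO stock, ≤1% final. Duplicates ran 1 h at 37 or 25 °C, then filtration and γ-counting. Nonspecific binding was set with 100 μM (R)-PIA.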

Adenosine receptor A2a = Adenosine receptor A2a (Rattus norvegicus, UniProt P30543); assay: Affinity at Adenosine A2A receptor in rat striatal membranes by [3H]- CGS 21680 displacement.; format: cell membranes, Striatum, Membrane
How it was run: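 Rat striatal membranes were prepared with adenosine deaminase (3 units/mL), including a 30 min step at 30 °C.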

Adenosine receptor A1 = target: T3, Adenosine receptor A1 (Rattus norvegicus, UniProt P25099); assay: Displacement of specific [3H]PIA binding from adenosine A1 receptor in rat brain membranes.; format: cell membranes
T3 sequence (P25099 whole entry): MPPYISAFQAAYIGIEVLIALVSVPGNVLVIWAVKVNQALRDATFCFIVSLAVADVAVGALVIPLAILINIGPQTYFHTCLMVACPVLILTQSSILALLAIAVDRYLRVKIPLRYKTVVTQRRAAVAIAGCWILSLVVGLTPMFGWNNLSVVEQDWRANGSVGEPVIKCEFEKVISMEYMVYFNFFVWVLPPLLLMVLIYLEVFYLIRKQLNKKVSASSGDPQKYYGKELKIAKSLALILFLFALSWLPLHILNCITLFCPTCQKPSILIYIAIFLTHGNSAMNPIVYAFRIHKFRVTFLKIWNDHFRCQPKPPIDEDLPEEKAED
How it was run: (§1)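 Rat cortical membranes were pretreated with adenosine deaminase (3 units/mL) for 30 min at 30 °C during preparation. The enzyme was also present during incubation with [3H]-(R)-PIA. Ki values were derived from displacement of specific binding.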

[3] = target: T4, Adenosine receptor A1 (Rattus norvegicus) (UniProt P25099); assay: Displacement of [3H]PIA from Adenosine A1 receptor in rat brain membranes; format: cell membranes; how it was run: as §1
T4 sequence (whole entry): T3 sequence (P25099 whole entry)

Sequence of Adenosine receptor A2a (Rattus norvegicus) (P30543 whole entry): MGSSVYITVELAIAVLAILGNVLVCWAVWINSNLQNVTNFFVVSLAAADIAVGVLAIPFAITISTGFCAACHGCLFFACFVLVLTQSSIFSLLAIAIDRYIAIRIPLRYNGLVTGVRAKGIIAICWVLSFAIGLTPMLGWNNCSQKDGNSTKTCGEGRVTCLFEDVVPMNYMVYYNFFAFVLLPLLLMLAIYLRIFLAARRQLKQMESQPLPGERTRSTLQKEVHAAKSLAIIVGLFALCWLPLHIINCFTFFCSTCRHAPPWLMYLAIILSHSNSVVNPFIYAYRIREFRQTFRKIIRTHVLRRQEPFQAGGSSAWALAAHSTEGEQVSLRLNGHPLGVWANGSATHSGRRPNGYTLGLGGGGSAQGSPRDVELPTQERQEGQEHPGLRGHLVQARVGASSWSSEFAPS
Sequence of Adenosine receptor A2a (P30543 whole entry): as above

| Displacement [1] | SMILES | further results |
| --- | --- | --- |
| 19% | CCn1c2c(c3cc4c(cc3c1=O)OCO4)C(=O)CCC2 |  |
| 63% | O=c1cc(-c2ccc(O)cc2)oc2cc(O)cc(O)c12 |  |
| 20% | O=c1c(-c2ccc(O)cc2)coc2cc(O)cc(O)c12 |  |
| < 10% | O=C1c2cc(O)c(O)cc2C2c3ccc(O)c(O)c3OCC12O (stereo not given) | Displacement [2]: 28% |
|  | COc1ccc2c(=O)c(O)c(-c3ccc(O)c(O)c3)oc2c1 | Ki (Adenosine receptor A3): 1.38 µM |
|  | COc1cc(O)c2c(c1)OC(c1ccc(O)cc1)CC2=O (stereo not given) | Ki (Adenosine receptor A3): 3.4 µM; Ki (Adenosine receptor A2a): 35.6 µM; Ki (Adenosine receptor A1): 8.18 µM |
| 52% | O=C1c2ccccc2-c2cc3c(cc21)OCO3 |  |
| 71% | O=c1cc(-c2ccccc2)oc2c1ccc1ccccc12 |  |
| < 10% | COc1cc2c3c(c1)c1cc4c(cc1c(=O)n3CC2)OCO4 | Displacement [2]: < 10% |
| 32% | COc1ccc(-c2cc(=O)c3ccc(O)cc3o2)cc1OC |  |
| < 10% | COC1C=CC23c4cc5c(cc4C[N+](C)(CC2OC(C)=O)C3C1)OCO5 (stereo not given) | Displacement [2]: < 10% |
|  | O=C1c2c(O)cc(O)cc2OC(c2ccc(O)c(O)c2)C1O (racemic) | Displacement [3]: < 10% |
| 63% | COc1cc2c(c(O)c1OC)c(=O)c1ccccc1n2C |  |
| 47% | O=c1cc(-c2ccccc2)oc2cccc(O)c12 |  |
| 41% | O=c1cc(-c2ccccc2)oc2cc(O)ccc12 |  |
| 69% | COc1ccc(-c2cc(=O)c3c(O)cc(OC)cc3o2)cc1 | Displacement [3]: < 10%; Displacement [2]: < 10% |
| < 10% | COc1cc2c3c(oc(=O)c2cc1OC)CCCC3=O |  |
|  | Cc1ccc(-c2cc(=O)c3c(C)c(C)c(C)cc3o2)cc1 | Ki (Adenosine receptor A3): 4.48 µM; Ki (Adenosine receptor A1): 1.29 µM |
|  | COc1cc(OC)c2c(=O)c(OC)c(-c3cc(OC)c(OC)c(OC)c3)oc2c1 | Displacement [3]: < 10% |
| 12% | O=c1cc(-c2ccccc2)oc2ccc3ccccc3c12 | Displacement [2]: < 10% |
| 63% | COc1c(O)cc2oc(-c3ccc(O)cc3)cc(=O)c2c1O |  |
